Reference: ChEMBL document CHEMBL1149258, “Synthesis and structure-activity relationships of novel histamine H1 antagonists: indolylpiperidinyl benzoic acid derivatives” (J Med Chem, 2004)
Active and inactive are the calls of the source. Unless noted, the calls are words filed in the database; no cut-off is given here.

Key:
[1] = target: Histamine H1 receptor (Mus musculus) (UniProt P70174); assay: Ex vivo displacement of [3H]mepyramine from brain histamine H1 receptor in orally dosed Swiss Albino mouse; assay type: functional, organism-based
Summary of the method: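 Overnight-fasted male mice (20-25 g) dosed orally at several doses (0.5% methylcellulose/0.1% Tween 80, 10 mL/kg), killed 90 min later. Whole brain homogenised in ice-cold 0.05 M Na+/K+ phosphate pH 7.4; aliquots incubated in triplicate with 2 nM final [3H]-mepyramine, 40 min at 30 °C, then filtered. Nonspecific binding from 30 mg/kg po D-chlorpheniramine; total binding from vehicle. Three animals per dose; ED50 reported.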

[2] = test system: Rattus norvegicus; assay: Inhibition of increase in histamine-induced cutaneous vascular permeability in orally dosed Wistar rat model after 4 hrs; assay type: functional; settings: po
Summary of the method: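 Fasted male rats (150-175 g; n=5 per condition) dosed orally in 0.5% methylcellulose/0.1% Tween 80. At 4 h, under light ether, received four intradermal injections of 5 µg histamine, then 0.5% Evans Blue iv. Killed 1 h later. Papule area from maximum and minimum diameters (ellipse); inhibition of papule area; ED50 (mg/kg, po).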

[3] = test system: Rattus norvegicus; assay: Inhibition of increase in histamine-induced cutaneous vascular permeability in orally dosed Wistar rat model after 8 hrs; assay type: functional; settings: po
Summary of the method: (§1)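 Male Wistar rats (150-175 g), fasted, dosed orally in 0.5% methylcellulose/0.1% Tween 80 (10 mL/kg), n=5. At 1 or 8 h after dosing, four intradermal injections of 5 µg histamine were given, plus iv 0.5% Evans Blue. Papule area (ellipse) measured 1 h later. ED50 in mg/kg po.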

[4] = target: T1, Adrenergic receptor alpha-1 (Rattus norvegicus, UniProt P15823+P23944+P43140); assay: Displacement of [3H]prazosin from adrenergic alpha-1 receptor in rat brain membranes; assay type: cell membranes
T1 sequence (P15823 whole entry): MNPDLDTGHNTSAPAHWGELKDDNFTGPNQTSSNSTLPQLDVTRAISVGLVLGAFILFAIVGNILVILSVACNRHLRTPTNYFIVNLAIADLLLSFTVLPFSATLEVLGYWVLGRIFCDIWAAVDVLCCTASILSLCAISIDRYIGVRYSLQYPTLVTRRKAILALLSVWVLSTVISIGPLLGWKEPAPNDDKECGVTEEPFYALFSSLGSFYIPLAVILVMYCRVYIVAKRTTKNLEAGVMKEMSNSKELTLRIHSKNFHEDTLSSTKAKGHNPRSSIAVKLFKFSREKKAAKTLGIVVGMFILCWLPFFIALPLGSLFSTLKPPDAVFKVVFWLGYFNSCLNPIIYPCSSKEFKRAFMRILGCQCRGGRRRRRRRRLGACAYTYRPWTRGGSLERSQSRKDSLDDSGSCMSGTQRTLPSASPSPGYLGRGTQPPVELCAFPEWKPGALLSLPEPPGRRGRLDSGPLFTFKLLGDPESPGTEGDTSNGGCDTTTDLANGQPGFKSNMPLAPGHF
T1 sequence (P23944 whole entry): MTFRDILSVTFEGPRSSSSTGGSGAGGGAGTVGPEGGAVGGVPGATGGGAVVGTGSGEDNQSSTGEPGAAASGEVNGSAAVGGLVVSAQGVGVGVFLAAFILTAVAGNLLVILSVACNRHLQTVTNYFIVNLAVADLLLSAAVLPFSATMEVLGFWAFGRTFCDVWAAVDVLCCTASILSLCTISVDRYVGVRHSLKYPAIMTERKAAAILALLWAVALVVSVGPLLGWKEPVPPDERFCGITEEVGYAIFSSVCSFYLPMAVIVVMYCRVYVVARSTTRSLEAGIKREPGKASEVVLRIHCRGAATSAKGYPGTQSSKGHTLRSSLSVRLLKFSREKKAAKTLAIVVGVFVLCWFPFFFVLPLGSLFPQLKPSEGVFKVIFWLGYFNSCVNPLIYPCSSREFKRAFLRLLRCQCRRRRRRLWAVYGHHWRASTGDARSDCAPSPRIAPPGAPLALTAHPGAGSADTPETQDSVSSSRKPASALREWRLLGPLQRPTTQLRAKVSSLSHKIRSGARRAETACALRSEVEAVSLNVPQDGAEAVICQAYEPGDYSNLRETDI
T1 sequence (P43140 whole entry): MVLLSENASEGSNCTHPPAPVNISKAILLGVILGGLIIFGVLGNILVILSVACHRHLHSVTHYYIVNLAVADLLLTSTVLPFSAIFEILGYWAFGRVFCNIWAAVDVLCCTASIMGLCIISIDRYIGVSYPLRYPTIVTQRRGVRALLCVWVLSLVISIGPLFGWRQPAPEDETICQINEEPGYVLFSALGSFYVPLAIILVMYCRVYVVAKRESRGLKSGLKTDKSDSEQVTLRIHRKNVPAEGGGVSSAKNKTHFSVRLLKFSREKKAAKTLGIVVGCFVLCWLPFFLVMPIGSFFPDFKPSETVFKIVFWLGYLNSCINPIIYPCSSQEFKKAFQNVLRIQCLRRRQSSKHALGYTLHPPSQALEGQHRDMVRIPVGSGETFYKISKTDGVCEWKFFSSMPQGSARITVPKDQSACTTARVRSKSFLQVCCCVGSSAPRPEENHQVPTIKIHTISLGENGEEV
Summary of the method: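 Rat brain membranes (340 µg protein/mL) with 0.25 nM [3H]-prazosin in 50 mM Tris-HCl pH 7.7, room temperature, 60 min, filtration. Nonspecific binding with 100 µM prazosin. Several concentrations run in duplicate; IC50 by nonlinear regression.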

[5] = target: Histamine H1 receptor (Cavia porcellus, UniProt P31389); assay: Displacement of [3H]mepyramine from histamine H1 receptor in guinea pig cerebellum membranes; assay type: cell membranes, Membrane
Summary of the method: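 Guinea pig cerebellum membranes (160 µg/mL) incubated with 0.7 nM [3H]-mepyramine at 30 °C for 30 min, 0.5 mL final volume, ended by filtration. Nonspecific binding with 10 µM promethazine. At least six concentrations in duplicate; IC50 by nonlinear regression. Compound stocks 10^-2 M in DMSO, diluted in 50% DMSO.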

[6] = target: CYP3A4 (Homo sapiens, UniProt P08684); assay: Inhibition of CYP3A4 in human microsomes at 25 uM; assay type: ADME, Microsome
[7] = Volume of distribution at steady state in Wistar rat at 1 mg/kg, iv after 8 hrs; assay type: ADME, organism-based; design: dose 1 mg/kg, route intravenous; settings: in vivo, read-out: Vss
Summary of the method: (§2)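 Male Wistar rats, fasted overnight, dosed iv at 1 mg/kg. Blood sampled from 0.1 to 24 h; plasma stored at -20 °C. Levels measured by isocratic HPLC-UV (225 nm) after on-line solid-phase extraction, or by HPLC-MS (ESI+) for one analyte. Parameters from noncompartmental analysis.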

[8] = Half life in Wistar rat at 1 mg/kg, iv after 8 hrs; assay type: ADME, organism-based; design: dose 1 mg/kg, route intravenous; settings: in vivo; summary of the method: as §2
[9] = test system: Rattus norvegicus; assay: Inhibition of increase in histamine-induced cutaneous vascular permeability in orally dosed Wistar rat model after 1 hrs; assay type: functional; settings: po; summary of the method: as §1
[10] = Clearance in Wistar rat at 1 mg/kg, iv after 8 hrs; assay type: ADME, organism-based; design: dose 1 mg/kg, route intravenous; settings: in vivo; summary of the method: as §2
[11] = test system: Cavia porcellus; assay: Effect on QT interval prolongation in Dunkin-Hartley guinea pigs at 10 mg/kg, iv; assay type: functional, organism-based; design: dose 10 mg/kg
[12] = target: Adrenergic receptor alpha-1 (Rattus norvegicus) (UniProt P15823+P23944+P43140); assay: Displacement of [3H]prazosin from adrenergic alpha-1 receptor in rat brain membranes at 10 uM; assay type: cell membranes
[13] = target: Histamine H1 receptor (Cavia porcellus) (UniProt P31389); assay: Displacement of [3H]mepyramine from histamine H1 receptor in guinea pig cerebellum membranes at […]; assay type: cell membranes; settings: Membrane
Summary of the method: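 Guinea-pig cerebellum membranes (160 µg/mL) incubated at 30 °C for 30 min with 0.7 nM [3H]-mepyramine, 0.5 mL final volume; filtration, bound radioactivity counted. Nonspecific binding with 10 µM promethazine. At least six concentrations in duplicate; IC50 by nonlinear regression. Stocks 10^-2 M in DMSO, further dilutions in 50% DMSO.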

Chain of Histamine H1 receptor (Mus musculus) (P70174 whole entry): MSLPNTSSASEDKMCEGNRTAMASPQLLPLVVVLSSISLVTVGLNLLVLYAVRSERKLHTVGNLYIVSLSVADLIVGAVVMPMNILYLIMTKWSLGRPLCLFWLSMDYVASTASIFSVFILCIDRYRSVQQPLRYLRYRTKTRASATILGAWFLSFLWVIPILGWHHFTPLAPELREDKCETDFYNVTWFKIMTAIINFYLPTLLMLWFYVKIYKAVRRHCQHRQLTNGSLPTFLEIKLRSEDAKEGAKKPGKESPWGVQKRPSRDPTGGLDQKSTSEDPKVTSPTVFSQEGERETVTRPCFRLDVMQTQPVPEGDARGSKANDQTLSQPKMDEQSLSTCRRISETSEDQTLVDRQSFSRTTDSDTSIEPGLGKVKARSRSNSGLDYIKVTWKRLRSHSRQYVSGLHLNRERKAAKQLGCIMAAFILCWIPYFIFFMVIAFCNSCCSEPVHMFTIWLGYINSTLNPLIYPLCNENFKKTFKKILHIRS
Chain of Histamine H1 receptor (P31389 whole entry): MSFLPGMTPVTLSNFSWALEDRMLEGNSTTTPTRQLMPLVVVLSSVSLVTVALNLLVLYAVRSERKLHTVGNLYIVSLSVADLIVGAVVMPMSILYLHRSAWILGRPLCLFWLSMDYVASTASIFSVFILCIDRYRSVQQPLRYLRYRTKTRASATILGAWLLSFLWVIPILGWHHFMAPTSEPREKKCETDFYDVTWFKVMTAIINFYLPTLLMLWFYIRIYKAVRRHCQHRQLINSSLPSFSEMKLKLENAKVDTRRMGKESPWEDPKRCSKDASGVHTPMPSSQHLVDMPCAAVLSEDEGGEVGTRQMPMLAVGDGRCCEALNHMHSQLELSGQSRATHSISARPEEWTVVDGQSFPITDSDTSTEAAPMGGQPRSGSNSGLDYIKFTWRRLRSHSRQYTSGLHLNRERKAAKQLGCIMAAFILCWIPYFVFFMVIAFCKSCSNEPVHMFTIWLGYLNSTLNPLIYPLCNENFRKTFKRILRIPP
Chain of CYP3A4 (P08684 whole entry): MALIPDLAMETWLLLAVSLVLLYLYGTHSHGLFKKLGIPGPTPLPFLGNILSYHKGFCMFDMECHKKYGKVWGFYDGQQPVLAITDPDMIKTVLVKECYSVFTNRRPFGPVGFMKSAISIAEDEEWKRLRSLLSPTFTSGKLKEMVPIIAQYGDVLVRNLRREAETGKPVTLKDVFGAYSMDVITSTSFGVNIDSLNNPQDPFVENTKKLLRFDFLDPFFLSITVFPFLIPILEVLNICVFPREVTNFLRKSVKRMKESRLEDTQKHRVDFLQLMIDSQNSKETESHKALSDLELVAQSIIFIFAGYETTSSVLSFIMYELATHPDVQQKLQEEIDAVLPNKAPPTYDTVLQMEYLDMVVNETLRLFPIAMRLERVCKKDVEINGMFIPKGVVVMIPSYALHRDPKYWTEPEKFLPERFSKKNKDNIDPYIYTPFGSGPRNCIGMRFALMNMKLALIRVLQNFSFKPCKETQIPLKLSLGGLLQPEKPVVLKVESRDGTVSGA
Chain of Histamine H1 receptor (Cavia porcellus) (P31389 whole entry): as the sequence (P31389 whole entry) above

| Compound | ED50 [1] | ED50 [2] | ED50 [3] | IC50 [4] | IC50 [5] | inhibition at 25 µM [6] | Vd [7] | half-life [8] | ED50 [9] | clearance [10] | Activity [11] | Activity [12] | Activity [13] |
| --- | --- | --- | --- | --- | --- | --- | --- | --- | --- | --- | --- | --- | --- |
| O=C(O)c1ccccc1OCCN1CCC(c2cn(CC3CC3)c3ccccc23)CC1 | > 100 mg/kg | 0.6 mg/kg | 1.3 mg/kg (antagonist) | > 10 µM |  |  |  |  |  |  |  |  |  |
| CCCCn1cc(C2CCN(CCOc3ccccc3C(=O)O)CC2)c2ccc(F)cc21 | 10 mg/kg | 0.07 mg/kg | 0.14 mg/kg (antagonist) | > 10 µM | 0.047 µM (antagonist) |  |  |  |  |  |  |  |  |
| CCOCCn1cc(C2CCN(CCOc3ccccc3C(=O)O)CC2)c2ccccc21 | 8 mg/kg | 0.1 mg/kg | 0.22 mg/kg (antagonist) | 10 µM |  | 0% | 0.7 L/kg | 1.1 h | 0.02 mg/kg | 10 mL/min/kg | inactive |  |  |
| COc1ccc(CN2CCC(c3cn(Cc4ccoc4)c4cc(F)ccc34)CC2)cc1C(=O)O | 7 mg/kg | 0.02 mg/kg | 0.037 mg/kg (antagonist) | > 10 µM |  |  |  |  |  |  |  |  |  |
| CCOCCn1cc(C2CCN(CCOc3ccccc3C(=O)O)CC2)c2cc(OC)ccc21 | > 100 mg/kg | 0.035 mg/kg | 0.08 mg/kg (antagonist) | > 10 µM | 0.155 µM (antagonist) |  | 0.5 L/kg | 0.9 h |  | 13.3 mL/min/kg |  |  |  |
| CCOCCn1cc(C2CCN(Cc3ccc(F)c(C(=O)O)c3)CC2)c2ccccc21 | 0.5 mg/kg |  | 0.01 mg/kg (antagonist) | > 10 µM | 0.3 µM (antagonist) |  |  |  |  |  |  |  |  |
| CCOC(=O)N1CCC(=C2c3ccc(Cl)cc3CCc3cccnc32)CC1 [LORATADINE] |  |  |  |  |  |  |  |  | 0.75 mg/kg |  | inactive |  |  |
| COc1ccc(CN2CCC(c3cn(Cc4cccs4)c4cc(F)ccc34)CC2)cc1C(=O)O | 29 mg/kg | 0.2 mg/kg | 0.66 mg/kg (antagonist) | > 10 µM |  |  | 1.1 L/kg | 3.8 h |  | 5 mL/min/kg |  |  |  |
| CCOCCn1cc(C2CCN(Cc3ncccc3C(=O)O)CC2)c2ccccc21 |  |  |  |  |  |  |  |  |  |  |  | 4% | 11% |
| O=C(O)c1ccccc1OCCN1CCC(c2cn(CCC3OCCO3)c3ccccc23)CC1 | > 100 mg/kg | 0.46 mg/kg | 0.9 mg/kg (antagonist) | 6.5 µM |  |  | 0.5 L/kg | 2.9 h |  | 5 mL/min/kg |  |  |  |
| COCCn1cc(C2CCN(Cc3ccc(OC)c(C(=O)O)c3)CC2)c2ccc(F)cc21 | 4 mg/kg | 0.06 mg/kg | 0.02 mg/kg (antagonist) | > 10 µM |  |  |  |  |  |  |  |  |  |
| CCOCCn1cc(C2CCN(Cc3ccc(C(=O)O)cc3)CC2)c2ccccc21 | 4.5 mg/kg |  | 0.15 mg/kg (antagonist) |  |  |  |  |  |  |  |  | 8% | 7% |
| COc1ccc(CN2CCC(c3cn(Cc4ccc(Cl)s4)c4cc(F)ccc34)CC2)cc1C(=O)O | 5.5 mg/kg | 0.19 mg/kg | 0.09 mg/kg (antagonist) | > 10 µM |  |  |  |  |  |  |  |  |  |
| CCCCn1cc(C2CCN(CCOc3ccccc3C(=O)O)CC2)c2ccccc21 | 100 mg/kg | 0.74 mg/kg | 0.8 mg/kg (antagonist) | > 10 µM |  |  | 0.4 L/kg | 1.6 h |  | 6.67 mL/min/kg |  |  |  |
| COc1ccc(CN2CCC(c3cn(Cc4cccs4)c4ccccc34)CC2)cc1C(=O)O | 11.5 mg/kg | 0.24 mg/kg | 0.56 mg/kg (antagonist) | > 10 µM |  | -5% | 1.8 L/kg | 3.1 h | 0.32 mg/kg | 10 mL/min/kg | inactive |  |  |
| O=C(O)c1ccccc1OCCN1CCC(c2cn(Cc3ccoc3)c3cc(F)ccc23)CC1 | 19 mg/kg | 0.12 mg/kg | 0.17 mg/kg (antagonist) | > 10 µM | 0.042 µM (antagonist) |  |  |  |  |  |  |  |  |
